Laboratory results from ChEMBL document CHEMBL3232885, “Synthesis, characterization and pharmacological screening of some novel 5-imidazopyrazole incorporated polyhydroquinoline derivatives” (Eur J Med Chem, 2014).
Values after ≈ are worked out from the molar mass of the structure shown.

What was measured:
[1] = test system: Vibrio cholerae; experiment: Antibacterial activity against Vibrio cholerae MTCC 3906 assessed as growth inhibition after 24 to 48 hrs by broth microdilution method; type: functional
[2] = test system: Clostridium tetani; experiment: Antibacterial activity against Clostridium tetani MTCC 449 assessed as growth inhibition after 24 to 48 hrs by broth microdilution method; type: functional
[3] = test system: Streptococcus pneumoniae; experiment: Antibacterial activity against Streptococcus pneumoniae MTCC 1936 assessed as growth inhibition after 24 to 48 hrs by broth microdilution method; type: functional
Procedure, shortened: (§1)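 Bacteria were grown in Mueller-Hinton broth with inoculum adjusted to 10⁸ CFU mL⁻¹ by turbidity. Compounds were serially diluted in 2% aqueous DMSO and incubated at 37 °C overnight. Growth was checked by subculture at 24 and 48 h. MIC was taken as the highest dilution with no turbidity after spot subculture.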

[4] = test system: Escherichia coli; experiment: Antibacterial activity against Escherichia coli MTCC 443 assessed as growth inhibition after 24 to 48 hrs by broth microdilution method; type: functional; procedure, shortened: as §1
[5] = test system: Salmonella typhi; experiment: Antibacterial activity against Salmonella typhi MTCC 98 assessed as growth inhibition after 24 to 48 hrs by broth microdilution method; type: functional, Salmonella enterica subsp. enterica serovar Typhi; conditions: Salmonella enterica
[6] = test system: Bacillus subtilis; experiment: Antibacterial activity against Bacillus subtilis MTCC 441 assessed as growth inhibition after 24 to 48 hrs by broth microdilution method; type: functional; procedure, shortened: as §1
[7] = test system: Aspergillus fumigatus; experiment: Antifungal activity against Aspergillus fumigatus MTCC 3008 assessed as growth inhibition after 24 to 48 hrs by broth microdilution method; type: functional
Procedure, shortened: (§2)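 Fungal nutrition used Sabouraud Dextrose broth with inoculum at 10⁸ CFU mL⁻¹ by turbidity. Serial compound dilutions were made in 2% DMSO in water. Growth was noted on subculture after 24 and 48 h. MIC was taken as the highest dilution preventing visible turbidity after spot subculture.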

[8] = test system: Candida albicans; experiment: Antifungal activity against Candida albicans MTCC 227 assessed as growth inhibition after 24 to 48 hrs by broth microdilution method; type: functional; procedure, shortened: as §2
[9] = test system: Mycobacterium tuberculosis; experiment: Antitubercular activity against Mycobacterium tuberculosis H37Rv assessed as inhibition of colony formation at 100 ug/mL after 2 to 4 weeks by Lowensteine-Jensen method relative to control; type: functional
[10] = test system: Mycobacterium tuberculosis; experiment: Antitubercular activity against Mycobacterium tuberculosis H37Rv assessed as inhibition of colony formation at 250 ug/mL after 2 to 4 weeks by Lowensteine-Jensen method relative to control; type: functional
[11] = test system: Plasmodium falciparum; experiment: Antimalarial activity against chloroquine/quinine sensitive Plasmodium falciparum assessed as parasite growth inhibition after 48 hrs; type: functional, organism-based

Molecule | MIC [1] [mg/L] | MIC [2] [mg/L] | MIC [3] [mg/L] | MIC [4] [mg/L] | MIC [5] [mg/L] | MIC [6] [mg/L] | MIC [7] [mg/L] | MIC [8] [mg/L] | inhibition at 100 µg/mL [9] [%] | inhibition at 250 µg/mL [10] [%] | IC50 [11] [mg/L]
O=C(N[C@H](CO)[C@H](O)c1ccc([N+](=O)[O-])cc1)C(Cl)Cl [CHLORAMPHENICOL] | 50 (≈ 155 µM) | 25 (≈ 77.4 µM) | 100 (≈ 309 µM) | 10 (≈ 30.9 µM) | 50 (≈ 155 µM) | 50 (≈ 155 µM) |  |  |  |  | 
Cc1nn(-c2ccccc2)c(-n2ccnc2)c1C1C(C#N)=C(N)N(c2ccccc2O)C2=C1C(=O)CC(C)(C)C2 (stereo not drawn) | 125 (≈ 235 µM) | 200 (≈ 376 µM) | 125 (≈ 235 µM) | 250 (≈ 470 µM) | 250 (≈ 470 µM) | 100 (≈ 188 µM) | 500 (≈ 941 µM) | 1000 (≈ 1880 µM) | 38 | 45 | 0.71 (≈ 1.34 µM)
CCOC(=O)C1=C(N)N(c2ccc(O)cc2)C2=C(C(=O)CCC2)C1c1c(C)nn(-c2ccccc2)c1-n1ccnc1 (stereo not drawn) | 200 (≈ 363 µM) | 200 (≈ 363 µM) | 250 (≈ 454 µM) | 62.5 (≈ 114 µM) | 200 (≈ 363 µM) | 200 (≈ 363 µM) | 500 (≈ 908 µM) | 500 (≈ 908 µM) | 37 | 41 | 0.067 (≈ 0.122 µM)
CCOC(=O)C1=C(N)N(c2ccc(C)cc2)C2=C(C(=O)CC(C)(C)C2)C1c1c(C)nn(-c2ccccc2)c1-n1ccnc1 (stereo not drawn) | 100 (≈ 173 µM) | 250 (≈ 434 µM) | 100 (≈ 173 µM) | 125 (≈ 217 µM) | 100 (≈ 173 µM) | 250 (≈ 434 µM) | > 1000 | 1000 (≈ 1730 µM) | 6 | 12 | 1.79 (≈ 3.1 µM)
Cc1nn(-c2ccccc2)c(-n2ccnc2)c1C1C(C(N)=O)=C(N)N(c2cccc(O)c2)C2=C1C(=O)CC(C)(C)C2 (stereo not drawn) | 200 (≈ 364 µM) | 200 (≈ 364 µM) | 125 (≈ 227 µM) | 125 (≈ 227 µM) | 200 (≈ 364 µM) | 200 (≈ 364 µM) | 500 (≈ 910 µM) | 500 (≈ 910 µM) | 75 | 84 | 0.57 (≈ 1.04 µM)
CO[C@H]1/C=C/O[C@@]2(C)Oc3c(C)c(O)c4c(O)c(c(/C=N/N5CCN(C)CC5)c(O)c4c3C2=O)NC(=O)/C(C)=C\C=C\[C@H](C)[C@H](O)[C@@H](C)[C@@H](O)[C@@H](C)[C@H](OC(C)=O)[C@@H]1C [RIFAMPIN] |  |  |  |  |  |  |  |  | 98 | 98 | 
COC1=CC(=O)C[C@@H](C)[C@]12Oc1c(Cl)c(OC)cc(OC)c1C2=O [GRISEOFULVIN] |  |  |  |  |  |  | 100 (≈ 283 µM) | 100 (≈ 283 µM) |  |  | 
Cc1ccc(N2C(N)=C(C#N)C(c3c(C)nn(-c4ccccc4)c3-n3ccnc3)C3=C2CC(C)(C)CC3=O)cc1 (stereo not drawn) | 250 (≈ 472 µM) | 100 (≈ 189 µM) | 125 (≈ 236 µM) | 200 (≈ 378 µM) | 62.5 (≈ 118 µM) | 100 (≈ 189 µM) | 1000 (≈ 1890 µM) | 1000 (≈ 1890 µM) | 80 | 90 | 1.07 (≈ 2.03 µM)
CCOC(=O)C1=C(N)N(c2ccc(Cl)cc2)C2=C(C(=O)CC(C)(C)C2)C1c1c(C)nn(-c2ccccc2)c1-n1ccnc1 (stereo not drawn) | 200 (≈ 335 µM) | 125 (≈ 209 µM) | 125 (≈ 209 µM) | 100 (≈ 167 µM) | 100 (≈ 167 µM) | 100 (≈ 167 µM) | 500 (≈ 837 µM) | > 1000 | 58 | 63 | 0.057 (≈ 0.0955 µM)
O=C(O)c1cn(C2CC2)c2cc(N3CCNCC3)c(F)cc2c1=O [CIPROFLOXACIN] | 50 (≈ 151 µM) |  |  |  | 10 (≈ 30.2 µM) | 100 (≈ 302 µM) |  |  |  |  | 
NYSTATIN |  |  |  |  |  |  | 500 | 100 |  |  | 
Cc1nn(-c2ccccc2)c(-n2ccnc2)c1C1C(C(N)=O)=C(N)N(c2ccc(O)cc2)C2=C1C(=O)CC(C)(C)C2 (stereo not drawn) | 250 (≈ 455 µM) | 250 (≈ 455 µM) | 250 (≈ 455 µM) | 250 (≈ 455 µM) | 125 (≈ 227 µM) | 200 (≈ 364 µM) | 1000 (≈ 1820 µM) | 500 (≈ 910 µM) | 61 | 70 | 0.057 (≈ 0.104 µM)
CCOC(=O)C1=C(N)N(c2ccc(O)cc2)C2=C(C(=O)CC(C)(C)C2)C1c1c(C)nn(-c2ccccc2)c1-n1ccnc1 (stereo not drawn) | 200 (≈ 346 µM) | 200 (≈ 346 µM) | 250 (≈ 432 µM) | 200 (≈ 346 µM) | 200 (≈ 346 µM) | 62.5 (≈ 108 µM) | > 1000 | 500 (≈ 864 µM) | 12 | 20 | 0.096 (≈ 0.166 µM)
